Laboratory results reported in ChEMBL document CHEMBL5058577, “EUbOPEN Chemogenomics Library 2 (Multiplex)” (2022).

Tested on: HEK-293T
Experiment: Multiplex assay against HEK293T
Assay type: toxicity, cell-based
Settings: human
In short: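 Live cells carried four stains from seeding: Hoechst33342, BioTracker Green Microtubule Cytoskeleton Dye, MitoTracker Red and Annexin V Alexa Fluor 680. They were imaged on a CQ1 microscope at 37°C and 5% CO2 after compound addition. Using CellPathfinder machine-learning gating, cells were split into Hoechst high-intensity objects or normal cells, normal cells into healthy, pyknosed or fragmented nuclei, and pyknosed cells into mitotic or apoptotic; tubulin, mitochondrial-mass and membrane-permeability phenotypes are per cents of healthy-nucleus cells.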

[1] = 12 h, 1 µM, compound concentration 1 uM, replicate 1
[2] = 12 h, 1 µM, compound concentration 1 uM, replicate 2
[3] = 12 h, 10 µM, compound concentration 10 uM, replicate 1
[4] = 12 h, 10 µM, compound concentration 10 uM, replicate 2
[5] = 24 h, 1 µM, compound concentration 1 uM, replicate 1
[6] = 24 h, 1 µM, compound concentration 1 uM, replicate 2
[7] = 24 h, 10 µM, compound concentration 10 uM, replicate 1
[8] = 24 h, 10 µM, compound concentration 10 uM, replicate 2
[9] = 48 h, 1 µM, compound concentration 1 uM, replicate 1
[10] = 48 h, 1 µM, compound concentration 1 uM, replicate 2
[11] = 48 h, 10 µM, compound concentration 10 uM, replicate 1
[12] = 48 h, 10 µM, compound concentration 10 uM, replicate 2

In the case of `Br.CS(=O)(=O)Nc1c(O)ccc2c1CCCC2C1=NCCN1` (configuration not stated), the “Population Apoptotic (%)” value [1] is reported as 40%, the “Population Fragmented Nuclei (%)” value [1] is reported as 7% and the “Population Healthy Nuclei (%)” value [1] is reported as 80%. The “Population Hoechst High Intensity Objects (%)” value [1] was 5%, the “Population Membrane Permeable-Phenotype (%)” value [1] was 0% and the “Population Mitochondria Different-Phenotype (%)” value [1] was 45%. For the same compound, the “Population Mitotic Cells (%)” value [1] was 59%, the “Population Normal (%)” value [1] was 94% and the “Population Pyknosed Nuclei (%)” value [1] was 12%. The “Population Tubulin-Different-Phenotype (%)” value [1] was 26%, the “Total Cell Count” value [1] was 407 and the “Population Apoptotic (%)” value [2] was 43%. The “Population Fragmented Nuclei (%)” value [2] was 5%, the “Population Healthy Nuclei (%)” value [2] was 81% and the “Population Hoechst High Intensity Objects (%)” value [2] was 8%. The “Population Mitochondria Different-Phenotype (%)” value [2] was 52%, the “Population Mitotic Cells (%)” value [2] was 56% and the “Population Normal (%)” value [2] was 91%. The “Population Tubulin-Different-Phenotype (%)” value [2] was 18%, the “Total Cell Count” value [2] was 334 and the “Population Apoptotic (%)” value [3] was 48%. For the same compound, the “Population Fragmented Nuclei (%)” value [3] was 8%, the “Population Healthy Nuclei (%)” value [3] was 76% and the “Population Hoechst High Intensity Objects (%)” value [3] was 12%. For the same compound, the “Population Membrane Permeable-Phenotype (%)” value [3] was 0%, the “Population Mitochondria Different-Phenotype (%)” value [3] was 60% and the “Population Mitotic Cells (%)” value [3] was 52%. For the same compound, the “Population Normal (%)” value [3] was 87%, the “Population Pyknosed Nuclei (%)” value [3] was 14% and the “Population Tubulin-Different-Phenotype (%)” value [3] was 33%. For the same compound, the “Total Cell Count” value [3] was 381, the “Population Apoptotic (%)” value [4] was 55% and the “Population Fragmented Nuclei (%)” value [4] was 6%. The “Population Healthy Nuclei (%)” value [4] was 79%, the “Population Hoechst High Intensity Objects (%)” value [4] was 14% and the “Population Mitochondria Different-Phenotype (%)” value [4] was 67%. For the same compound, the “Population Mitotic Cells (%)” value [4] was 44%, the “Population Normal (%)” value [4] was 85% and the “Population Tubulin-Different-Phenotype (%)” value [4] was 26%. For the same compound, the “Total Cell Count” value [4] was 292, the “Population Apoptotic (%)” value [5] was 38% and the “Population Fragmented Nuclei (%)” value [5] was 10%. For the same compound, the “Population Healthy Nuclei (%)” value [5] was 79%, the “Population Hoechst High Intensity Objects (%)” value [5] was 5% and the “Population Membrane Permeable-Phenotype (%)” value [5] was 1%. For the same compound, the “Population Mitochondria Different-Phenotype (%)” value [5] was 34%, the “Population Mitotic Cells (%)” value [5] was 61% and the “Population Normal (%)” value [5] was 94%. The “Population Pyknosed Nuclei (%)” value [5] was 10%, the “Population Tubulin-Different-Phenotype (%)” value [5] was 21% and the “Total Cell Count” value [5] was 549. For the same compound, the “Population Apoptotic (%)” value [6] was 55%, the “Population Fragmented Nuclei (%)” value [6] was 6% and the “Population Healthy Nuclei (%)” value [6] was 80%. The “Population Hoechst High Intensity Objects (%)” value [6] was 8%, the “Population Membrane Permeable-Phenotype (%)” value [6] was 0% and the “Population Mitochondria Different-Phenotype (%)” value [6] was 41%. For the same compound, the “Population Mitotic Cells (%)” value [6] was 44%, the “Population Normal (%)” value [6] was 91% and the “Population Pyknosed Nuclei (%)” value [6] was 13%. For the same compound, the “Population Tubulin-Different-Phenotype (%)” value [6] was 17%, the “Total Cell Count” value [6] was 387 and the “Population Apoptotic (%)” value [7] was 30%. The “Population Fragmented Nuclei (%)” value [7] was 11%, the “Population Healthy Nuclei (%)” value [7] was 75% and the “Population Hoechst High Intensity Objects (%)” value [7] was 6%. The “Population Membrane Permeable-Phenotype (%)” value [7] was 0%, the “Population Mitochondria Different-Phenotype (%)” value [7] was 40% and the “Population Mitotic Cells (%)” value [7] was 69%. The “Population Normal (%)” value [7] was 93%, the “Population Pyknosed Nuclei (%)” value [7] was 12% and the “Population Tubulin-Different-Phenotype (%)” value [7] was 23%. The “Total Cell Count” value [7] was 451, the “Population Apoptotic (%)” value [8] was 34% and the “Population Healthy Nuclei (%)” value [8] was 77%. For the same compound, the “Population Hoechst High Intensity Objects (%)” value [8] was 11%, the “Population Mitochondria Different-Phenotype (%)” value [8] was 46% and the “Population Mitotic Cells (%)” value [8] was 65%. The “Population Normal (%)” value [8] was 88%, the “Population Pyknosed Nuclei (%)” value [8] was 10% and the “Population Tubulin-Different-Phenotype (%)” value [8] was 21%. The “Total Cell Count” value [8] was 377, the “Population Apoptotic (%)” value [9] was 12% and the “Population Fragmented Nuclei (%)” value [9] was 14%. The “Population Healthy Nuclei (%)” value [9] was 78%, the “Population Hoechst High Intensity Objects (%)” value [9] was 4% and the “Population Membrane Permeable-Phenotype (%)” value [9] was 0%. For the same compound, the “Population Mitochondria Different-Phenotype (%)” value [9] was 20%, the “Population Mitotic Cells (%)” value [9] was 87% and the “Population Normal (%)” value [9] was 95%. For the same compound, the “Population Pyknosed Nuclei (%)” value [9] was 7%, the “Population Tubulin-Different-Phenotype (%)” value [9] was 14% and the “Total Cell Count” value [9] was 859. For the same compound, the “Population Apoptotic (%)” value [10] was 29%, the “Population Fragmented Nuclei (%)” value [10] was 11% and the “Population Hoechst High Intensity Objects (%)” value [10] was 6%. For the same compound, the “Population Mitochondria Different-Phenotype (%)” value [10] was 22%, the “Population Mitotic Cells (%)” value [10] was 70% and the “Population Normal (%)” value [10] was 93%. For the same compound, the “Population Pyknosed Nuclei (%)” value [10] was 9%, the “Population Tubulin-Different-Phenotype (%)” value [10] was 12% and the “Total Cell Count” value [10] was 532. For the same compound, the “Population Apoptotic (%)” value [11] was 34%, the “Population Fragmented Nuclei (%)” value [11] was 16% and the “Population Healthy Nuclei (%)” value [11] was 76%. The “Population Hoechst High Intensity Objects (%)” value [11] was 4%, the “Population Membrane Permeable-Phenotype (%)” value [11] was 1% and the “Population Mitochondria Different-Phenotype (%)” value [11] was 22%. The “Population Mitotic Cells (%)” value [11] was 65%, the “Population Normal (%)” value [11] was 95% and the “Population Pyknosed Nuclei (%)” value [11] was 6%. The “Population Tubulin-Different-Phenotype (%)” value [11] was 12%, the “Total Cell Count” value [11] was 671 and the “Population Apoptotic (%)” value [12] was 48%. The “Population Fragmented Nuclei (%)” value [12] was 14%, the “Population Healthy Nuclei (%)” value [12] was 79% and the “Population Membrane Permeable-Phenotype (%)” value [12] was 0%. The “Population Mitochondria Different-Phenotype (%)” value [12] was 27%, the “Population Mitotic Cells (%)” value [12] was 51% and the “Population Pyknosed Nuclei (%)” value [12] was 5%. The “Population Tubulin-Different-Phenotype (%)” value [12] was 11% and the “Total Cell Count” value [12] was 584.
